Laboratory results from ChEMBL document CHEMBL4765388, “Fluoropyrimidin-2,4-dihydroxy-5-isopropylbenzamides as antitumor agents against CRC and NSCLC cancer cells” (Eur J Med Chem, 2020).
Active and inactive are the calls of the source. No cut-off for these calls is given here.

What was measured:
[1] = biological target: Heat shock protein HSP 90-alpha (Homo sapiens, UniProt P07900); experiment: Inhibition of recombinant human full-length C-terminal Hsi-tagged HSP90alpha (1 to 732 residues) expressed in Escherichia coli measured after 2 to 3 hrs by FITC-labeled geldanamycin probe based fluorescence polarization assay
[2] = system: HCT-116; experiment: Antiproliferative activity against human HCT-116 cells measured after 48 hrs by SRB assay; type: functional
Method in brief: (§1)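 Cells seeded and cultured overnight, then exposed to a gradient of compound concentrations for 48 h in medium with 5% FBS. A time-zero plate was fixed with 10% TCA at drug addition. After treatment, cells were fixed with 10% TCA and stained with 0.4% SRB in 1% acetic acid. Bound dye was dissolved in 10 mM trizma base, absorbance read at 515 nm, and GI50 derived. Each experiment was run at least three times.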

[3] = system: A549; experiment: Antiproliferative activity against human A549 cells measured after 48 hrs by SRB assay; type: functional
Method in brief: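 Cells seeded and cultured overnight, then exposed to a gradient of compound concentrations for 48 h in medium with 5% FBS. A time-zero plate was fixed with 10% TCA at drug addition. After treatment, cells were fixed with 10% TCA and stained with 0.4% SRB in 1% acetic acid. Each experiment was run at least three times.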

[4] = system: NCI-H460; experiment: Antiproliferative activity against human NCI-H460 cells measured after 48 hrs by SRB assay; type: functional; method in brief: as §1
[5] = system: NCI-H1975; experiment: Antiproliferative activity against human NCI-H1975 cells measured after 48 hrs by SRB assay; type: functional; method in brief: as §1
[6] = system: HCT-116; experiment: Potency index, ratio of BIIB021 IC50 to test compound IC50 for human HCT-116 cells; type: functional
[7] = system: A549; experiment: Cell cycle arrest in human A549 cells assessed as accumulation at sub-G1 phase at 0.15 to 2.5 uM measured after 48 hrs by propidium iodide staining based flow cytometry; type: functional; settings: dose 0.15-2.5 µM
Method in brief: (§2)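 Cells in RPMI 1640 with 10% FBS, 37 °C, 5% CO2; 2.5×10^5/well, treated with DMSO or compound. Washed in PBS, fixed overnight in ice-cold 70% EtOH at -20 °C, stained in PBS with propidium iodide 80 µg/ml, Triton X-100 0.1% and RNase A 100 µg/ml. DNA content measured by FACScan; sub-G1 fraction quantified; means ± S.D., ≥3 independent experiments.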

[8] = system: HCT-116; experiment: Inhibition of colony formation in human HCT-116 cells at 0.009 to 0.018 uM measured after 24 hrs by crystal violet staining based assay; type: functional, cell-based; settings: dose 0.009-0.018 µM
Method in brief: (§3)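 Cells at 5×10^3/well, exposed to DMSO or compound for 24 h. Drug was washed out, and cells were trypsinized, replated and grown for 10 days. Colonies were fixed and stained with crystal violet (0.5% in 70% EtOH) and counted as % of control. Repeated at least twice.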

[9] = system: A549; experiment: Inhibition of colony formation in human A549 cells at 0.009 to 0.018 uM measured after 24 hrs by crystal violet staining based assay; type: functional, cell-based; settings: dose 0.009-0.018 µM; method in brief: as §3
[10] = system: NCI-H1975; experiment: Inhibition of colony formation in human NCI-H1975 cells at 0.009 to 0.018 uM measured after 24 hrs by crystal violet staining based assay; type: functional, cell-based; settings: dose 0.009-0.018 µM; method in brief: as §3
[11] = system: A549; experiment: Inhibition of HSP90 in human A549 cells assessed as upregulation of HSP70 expression at 0.075 to 1.25 uM after 24 hrs by Western blot analysis; type: cell-based; settings: dose 0.075-1.25 µM
[12] = system: NCI-H1975; experiment: Inhibition of HSP90 in human NCI-H1975 cells assessed as upregulation of HSP70 expression at 0.075 to 1.25 uM after 24 hrs by Western blot analysis; type: cell-based; settings: dose 0.075-1.25 µM
[13] = system: A549; experiment: Inhibition of HSP90 in human A549 cells assessed as down regulation of AKT expression at 0.075 to 1.25 uM after 24 hrs by Western blot analysis; type: cell-based; settings: dose 0.075-1.25 µM
[14] = system: NCI-H1975; experiment: Inhibition of HSP90 in human NCI-H1975 cells assessed as down regulation of AKT expression at 0.075 to 1.25 uM after 24 hrs by Western blot analysis; type: cell-based; settings: dose 0.075-1.25 µM
[15] = system: A549; experiment: Inhibition of HSP90 in human A549 cells assessed as down regulation of EGFR expression at 0.075 to 1.25 uM after 24 hrs by Western blot analysis; type: cell-based; settings: dose 0.075-1.25 µM
[16] = system: NCI-H1975; experiment: Inhibition of HSP90 in human NCI-H1975 cells assessed as down regulation of EGFR expression at 0.075 to 1.25 uM after 24 hrs by Western blot analysis; type: cell-based; settings: dose 0.075-1.25 µM
[17] = system: NCI-H1975; experiment: Cell cycle arrest in human NCI-H1975 cells assessed as accumulation at sub-G1 phase at 0.075 to 1.25 uM measured after 48 hrs by propidium iodide staining based flow cytometry; type: functional; settings: dose 0.075-1.25 µM; method in brief: as §2
[18] = system: A549; experiment: Induction of apoptosis in human A549 cells assessed as increase in cleaved caspase 3 expression after 48 hrs by Western blot analysis; type: functional, cell-based
Method in brief: (§4)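 Cells grown in RPMI 1640 with 10% FBS were left to attach overnight, then exposed to compound at stated concentrations for 48 h. Lysates were immunoblotted for cleaved PARP, γH2AX and cleaved caspase-3, -8 and -9. Each experiment was done at least three times.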

[19] = system: A549; experiment: Induction of apoptosis in human A549 cells assessed as increase in cleaved caspase 8 expression after 48 hrs by Western blot analysis; type: functional, cell-based; method in brief: as §4
[20] = system: A549; experiment: Induction of apoptosis in human A549 cells assessed as increase in cleaved caspase 9 expression after 48 hrs by Western blot analysis; type: functional, cell-based; method in brief: as §4
[21] = system: A549; experiment: Induction of apoptosis in human A549 cells assessed as increase in cleaved PARP expression after 48 hrs by Western blot analysis; type: functional, cell-based; method in brief: as §4
[22] = system: A549; experiment: Induction of apoptosis in human A549 cells assessed as increase in activated gamma H2AX expression after 48 hrs by Western blot analysis; type: functional, cell-based; method in brief: as §4
[23] = system: NCI-H1975; experiment: Induction of apoptosis in human NCI-H1975 cells assessed as increase in cleaved caspase 3 expression after 48 hrs by Western blot analysis; type: functional, cell-based; method in brief: as §4
[24] = system: NCI-H1975; experiment: Induction of apoptosis in human NCI-H1975 cells assessed as increase in cleaved caspase 8 expression after 48 hrs by Western blot analysis; type: functional, cell-based; method in brief: as §4
[25] = system: NCI-H1975; experiment: Induction of apoptosis in human NCI-H1975 cells assessed as increase in cleaved caspase 9 expression after 48 hrs by Western blot analysis; type: functional, cell-based; method in brief: as §4
[26] = system: NCI-H1975; experiment: Induction of apoptosis in human NCI-H1975 cells assessed as increase in cleaved PARP expression after 48 hrs by Western blot analysis; type: functional, cell-based; method in brief: as §4
[27] = system: NCI-H1975; experiment: Induction of apoptosis in human NCI-H1975 cells assessed as increase in activated gamma H2AX expression after 48 hrs by Western blot analysis; type: functional, cell-based; method in brief: as §4

## C#CCN(C(=O)c1cc(C(C)C)c(O)cc1O)c1ccc(Cn2c(=O)[nH]cc(F)c2=O)cc1
[1]
  IC50: 0.0544 µM
[2]
  GI50: 0.04 µM
[3]
  GI50: 0.03 µM
[4]
  GI50: 0.07 µM
[5]
  GI50: 0.02 µM

## C=CCN(C(=O)c1cc(C(C)C)c(O)cc1O)c1ccc(Cn2c(=O)[nH]cc(F)c2=O)cc1
[1]
  IC50: 0.048 µM
[2]
  GI50: 0.08 µM
[3]
  GI50: 0.1 µM
[4]
  GI50: 0.07 µM
[5]
  GI50: 0.05 µM

## CCNC(=O)c1noc(-c2cc(C(C)C)c(O)cc2O)c1-c1ccc(CN2CCOCC2)cc1 [LUMINESPIB]
[3]
  GI50: 0.01 µM
[4]
  GI50: 0.03 µM
[5]
  GI50: 0.02 µM

## CC(C)c1cc(C(=O)N(C)c2ccc(Cn3c(=O)c(F)cn(C4CCCO4)c3=O)cc2)c(O)cc1O (stereo not drawn)
[1]
  IC50: 0.0409 µM
[2]
  GI50: 0.12 µM
[3]
  GI50: 0.09 µM
[4]
  GI50: 0.07 µM
[5]
  GI50: 0.06 µM

## CCCN(C(=O)c1cc(C(C)C)c(O)cc1O)c1ccc(Cn2c(=O)c(F)cn(C3CCCO3)c2=O)cc1 (stereo not drawn)
[1]
  IC50: 0.0482 µM
[2]
  GI50: 0.96 µM
[3]
  GI50: 0.65 µM
[4]
  GI50: 0.52 µM
[5]
  GI50: 0.34 µM

## COc1c(C)cnc(Cn2cnc3c(Cl)nc(N)nc32)c1C [BIIB021]
[2]
  GI50: 0.15 µM
[4]
  GI50: 0.21 µM
[5]
  GI50: 0.2 µM

## CCN(C(=O)c1cc(C(C)C)c(O)cc1O)c1ccc(Cn2c(=O)[nH]cc(F)c2=O)cc1
[1]
  IC50: 0.0449 µM
[2]
  GI50: 0.03 µM
[3]
  GI50: 0.04 µM
[4]
  GI50: 0.03 µM
[5]
  GI50: 0.03 µM

## CC(C)c1cc(-c2n[nH]c(=O)n2-c2ccc3c(ccn3C)c2)c(O)cc1O [GANETESPIB]
[2]
  GI50: 0.15 µM

## CC(C)c1cc(C(=O)N(Cc2ccc(C#N)cc2)c2ccc(Cn3c(=O)c(F)cn(C4CCCO4)c3=O)cc2)c(O)cc1O (stereo not drawn)
[1]
  IC50: 0.0453 µM
[2]
  GI50: 0.41 µM
[3]
  GI50: 0.35 µM
[4]
  GI50: 0.2 µM
[5]
  GI50: 0.13 µM

## CC(C)c1cc(C(=O)N(Cc2ccccc2)c2ccc(Cn3c(=O)c(F)cn(C4CCCO4)c3=O)cc2)c(O)cc1O (stereo not drawn)
[1]
  IC50: 0.0453 µM
[2]
  GI50: 0.78 µM
[3]
  GI50: 0.8 µM
[4]
  GI50: 0.4 µM
[5]
  GI50: 0.16 µM

## COc1ccc(CN(C(=O)c2cc(C(C)C)c(O)cc2O)c2ccc(Cn3c(=O)c(F)cn(C4CCCO4)c3=O)cc2)cc1 (stereo not drawn)
[1]
  IC50: 0.0588 µM
[2]
  GI50: 0.72 µM
[3]
  GI50: 0.92 µM
[4]
  GI50: 0.39 µM
[5]
  GI50: 0.23 µM

## CC(C)c1cc(C(=O)Nc2ccc(Cn3c(=O)c(F)cn(C4CCCO4)c3=O)cc2)c(O)cc1O (stereo not drawn)
[1]
  IC50: > 1 µM
[2]
  GI50: > 10 µM
[3]
  GI50: > 10 µM
[4]
  GI50: > 10 µM
[5]
  GI50: > 10 µM

## O=c1[nH]cc(F)c(=O)[nH]1 [FLUOROURACIL]
[2]
  GI50: > 10 µM
[3]
  GI50: 19.8 µM

## CC(C)c1cc(C(=O)N(Cc2ccc(Cl)cc2)c2ccc(Cn3c(=O)c(F)cn(C4CCCO4)c3=O)cc2)c(O)cc1O (stereo not drawn)
[1]
  IC50: 0.0547 µM
[2]
  GI50: 0.7 µM
[3]
  GI50: 0.56 µM
[4]
  GI50: 0.46 µM
[5]
  GI50: 0.16 µM

## O=c1[nH]c(=O)n(C2CCCO2)cc1F (stereo not drawn) [TEGAFUR]
[2]
  GI50: > 10 µM
[3]
  GI50: > 50 µM

## CCN(C(=O)c1cc(C(C)C)c(O)cc1O)c1ccc(Cn2c(=O)c(F)cn(C3CCCO3)c2=O)cc1 (stereo not drawn)
[1]
  IC50: 0.0278 µM
[2]
  GI50: 0.01 µM
[6]
  Ratio IC50: 15
[7]
  Activity: Active
[3]
  GI50: 0.07 µM
[4]
  GI50: 0.06 µM
[5]
  GI50: 0.04 µM
[8]
  inhibition: Active
[9]
  inhibition: Active
[10]
  inhibition: Active
[11]
  inhibition: Active
[12]
  inhibition: Active
[13]
  inhibition: Active
[14]
  inhibition: Active
[15]
  inhibition: Active
[16]
  inhibition: Active
[17]
  Activity: Active
[18]
  Activity: Dose-dependent effect
[19]
  Activity: Dose-dependent effect
[20]
  Activity: Dose-dependent effect
[21]
  Activity: Dose-dependent effect
[22]
  Activity: Dose-dependent effect
[23]
  Activity: Dose-dependent effect
[24]
  Activity: Dose-dependent effect
[25]
  Activity: Dose-dependent effect
[26]
  Activity: Dose-dependent effect
[27]
  Activity: Dose-dependent effect
